The source of these data is ChEMBL document CHEMBL1157562, “Piperazinyl glutamate pyridines as potent orally bioavailable P2Y12 antagonists for inhibition of platelet aggregation” (J Med Chem, 2010).

Each structure is given as a SMILES string. pIC50, pKi: −log10 of the molar value.

One data set has as its system Platelet. Nature of the data set: Relative potency, ratio of IC50 for drug to IC50 for AZD-6140 for platelet aggregation in human platelet rich plasma. Format: functional.
Data set [1] is described as follows: Volume of distribution at steady state in Sprague-Dawley rat at 2 mg/kg, iv and 5 mg/kg, po. The class given is ADME, organism-based. Particulars: in vivo, read-out: Vdss. Summed up: (§1)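 Rats received 2 mg/kg iv infusion or 5 mg/kg po, in 50% PEG400/40% PBS/10% ethanol.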
In the next data set the target is P2Y purinoceptor 12 (Homo sapiens, UniProt Q9H244). Description: Displacement of [33P]ADP from human recombinant P2Y12 receptor expressed in CHO cells. Format: cell-based. Summed up: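 Washed membranes from CHO cells expressing synthetic human P2Y12, incubated 1 h at room temperature with 0.2 nM 33P-MeSADP in 50 mM Tris/100 mM NaCl/1 mM EDTA. Compound was tested as a 7-point 3-fold series in triplicate. Nonspecific binding was defined with 300 nM 2-MeSADP, followed by filtration.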
Sequence of P2Y purinoceptor 12 (Q9H244 whole entry): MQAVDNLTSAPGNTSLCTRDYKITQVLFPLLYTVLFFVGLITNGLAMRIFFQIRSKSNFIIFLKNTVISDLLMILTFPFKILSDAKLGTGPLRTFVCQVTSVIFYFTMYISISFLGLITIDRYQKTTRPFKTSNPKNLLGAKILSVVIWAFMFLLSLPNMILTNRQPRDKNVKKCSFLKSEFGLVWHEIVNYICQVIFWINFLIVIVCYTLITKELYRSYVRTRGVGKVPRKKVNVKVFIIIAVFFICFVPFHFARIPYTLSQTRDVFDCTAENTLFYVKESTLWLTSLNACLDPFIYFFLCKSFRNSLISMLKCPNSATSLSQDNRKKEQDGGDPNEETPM

Data set [2] in a line: Antiplatelet aggregation activity against adenosine diphosphate-induced human platelet rich plasma assessed as inhibition of platelet aggregation by turbidimetric method. The class given is functional. Summed up: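 Human PRP, prepared by two-step centrifugation and adjusted to 330 000 platelets/μL with PPP. Compound was preincubated 5 min at 37 °C in 0.5% DMSO, then 20 μM ADP was added. OD626 was read kinetically for 15 min at 37 °C with mixing between reads.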

A further data set in a line: in vivo. The note with it: Sprague-Dawley, rat, po, 5 mg/kg.
Data set [3] can be described thus: Clearance in Sprague-Dawley rat at 2 mg/kg, iv and 5 mg/kg, po. The note with it: in vivo. The class given is ADME, organism-based. In a few lines: as §1
The nature of data set [4]: Half life in Sprague-Dawley rat at 2 mg/kg, iv and 5 mg/kg, po. The class given is ADME, organism-based. The note with it: in vivo. Summed up:
as §1

For data set [5], the species on record is Rattus norvegicus. Particulars: in vivo, po, 5 mg/kg.
Data set [6] can be described thus: Antiplatelet aggregation activity against adenosine diphosphate-induced human platelet rich plasma assessed as inhibition of platelet aggregation by chronolog PRP aggregometry assay. The note with it: read-out: IC50(app).
For the next data set, the species on record is Canis familiaris. Nature of the data set: Toxicity in dog assessed as adverse effects. Format: organism-based, Canis lupus familiaris. The note with it: in vivo.
The nature of data set [7]: Solubility of the compound. The class given is physicochemical.
Data set [8] in a line: Chemical stability of the compound. The class given is physicochemical.
For data set [9], the species on record is Rattus norvegicus. Description: Antithrombotic activity in rat venous thrombus model assessed as inhibition of injury-induced thrombosis. Format: functional, organism-based. Summed up: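 Rats given test compound orally; thrombosis induced by vascular injury with ferric chloride; thrombus formation was scored as the read-out.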
For data set [10], the species on record is Rattus norvegicus. Nature of the data set: Toxicity in rat assessed as adverse effects. The class given is organism-based. Particulars: in vivo.
Data set [11] in a line: Apparent permeability across human Caco-2 cells. Format: ADME, cell-based.

What is called pKi is −log10 of the Ki, conventionally taken in molar units. As usually defined, the pIC50 is −log10 of the IC50, conventionally taken in molar units. By bioavailability is commonly meant dose-corrected exposure relative to a reference, in per cent. Read a high bioavailability as much systemic uptake. Usually half-life stands for the time needed for the level to fall by half in the phase considered. For the compound `CCCCCOC(=O)N1CCN(C(=O)[C@H](CCC(=O)O)NC(=O)c2cc(O)cc(-c3ccccc3)n2)CC1`, the “Ratio IC50” value with Platelet is 7.2. Moreover, the Vd in data set [1] is 29 L/kg. In addition, at P2Y purinoceptor 12, the pKi is 7.96. In addition, in [2] (Homo sapiens, Platelet, Plasma), the pIC50 is 5.00. Also, the bioavailability in the data set “in vivo” was found to be 66%. The compound further gave a clearance in data set [3] of 675 mL/min/kg. This compound gave a half-life in data set [4] of 30 min.

In the case of `CCCCCCOC(=O)N1CCN(C(=O)[C@H](CCC(=O)O)NC(=O)c2cc(OC3CCNCC3)cc(-c3ccccc3)n2)CC1`, the “Ratio IC50” value in the data set on Platelet came to 1.8. For the same compound, the Vd in [1] worked out at 6.9 L/kg. Further, at P2Y purinoceptor 12, the pKi was 8.03. Moreover, the pIC50 in data set [2] (Homo sapiens, Platelet, Plasma) is 5.62. This compound registered a bioavailability in the data set “in vivo” of 1%. In data set [3], this compound registered a clearance of 150 mL/min/kg. For the same compound, in data set [4], the half-life is 30 min.

Take `CCCNc1cc(C(=O)N[C@@H](CCC(=O)O)C(=O)N2CCN(C(=O)OCC)CC2)nc(-c2ccccc2)c1`: the “Ratio IC50” value with Platelet is reported as 28. Besides, in data set [1], the Vd came out at 3.8 L/kg. In data set [2] (Homo sapiens, Platelet, Plasma), the pIC50 was 4.55. In “in vivo”, this compound gave a bioavailability of 80%. In [3], this compound registered a clearance of 85 mL/min/kg. Besides, the half-life in data set [4] was 30 min.

For the compound `CCCCCOC(=O)N1CCN(C(=O)[C@H](CCC(=O)O)NC(=O)c2cc(NCCO)cc(-c3ccccc3)n2)CC1`, in the data set with Platelet, the “Ratio IC50” value is 3.2. For the same compound, the Vd in [1] worked out at 3.9 L/kg. Moreover, the pKi on P2Y purinoceptor 12 is 8.24. The pIC50 in [2] (Homo sapiens, Platelet, Plasma) was 5.42. The compound also came in with a bioavailability in the data set “in vivo” of 8%. In data set [3], this compound yielded a clearance of 103 mL/min/kg. Besides, the half-life in [4] was 24 min.

Take `CCCCCOC(=O)N1CCN(C(=O)[C@H](CCC(=O)O)NC(=O)c2cc(OCCOC)cc(-c3ccccc3)n2)CC1`: the “Ratio IC50” value in the data set on Platelet was found to be 3.2. Moreover, in data set [1], the Vd stood at 2.3 L/kg. Also, the pIC50 in [2] (Homo sapiens, Platelet, Plasma) was 5.37. In the data set listed under Rattus norvegicus [5], this compound gave an F of 183%. This compound also yielded a clearance in data set [3] of 46 mL/min/kg. In data set [4], this compound gave a half-life of 36 min.

With `CCOC(=O)N1CCN(C(=O)[C@H](CCC(=O)O)NC(=O)c2cccc(-c3ccccc3)n2)CC1`, the Vd in data set [1] amounted to 15.5 L/kg. Besides, on P2Y purinoceptor 12, the pKi was 6.68. Also, the pIC50 in [2] (Homo sapiens, Platelet, Plasma) is 4.15. Also, in the data set “in vivo”, the bioavailability was 34%. Also, the clearance in data set [3] worked out at 98 mL/min/kg. Moreover, the half-life in data set [4] is 108 min.

In the case of `CCOC(=O)N1CCN(C(=O)[C@H](CCC(=O)O)NC(=O)c2cc(OCCOC)cc(-c3ccccc3)n2)CC1`, the “Ratio IC50” value in the data set with Platelet came to 8. Further, in data set [1], the Vd was determined as 13.6 L/kg. In addition, at P2Y purinoceptor 12, the pKi is 6.85. In addition, in [2] (Homo sapiens, Platelet, Plasma), the pIC50 was 5.22. In addition, the bioavailability in “in vivo” came to 33%. In addition, the clearance in data set [3] was 94 mL/min/kg. In data set [4], this compound showed a half-life of 12 min.

As to `CCCCCOC(=O)N1CCN(C(=O)[C@H](CCC(=O)O)NC(=O)c2cc(CCCN(CC)CC)cc(-c3ccccc3)n2)CC1`, the “Ratio IC50” value with Platelet came to 1.6. In [1], the Vd was 9.2 L/kg. In addition, on P2Y purinoceptor 12, the pKi was 7.66. Moreover, the pIC50 in data set [2] (Homo sapiens, Platelet, Plasma) was 5.96. The compound also displayed a clearance in data set [3] of 96 mL/min/kg. Also, the half-life in data set [4] was 66 min.

As to `CCCCCOC(=O)N1CCN(C(=O)[C@H](CCC(=O)O)NC(=O)c2cc(N3CCC(N4CCCC4)CC3)cc(-c3ccccc3)n2)CC1`, in the data set with Platelet, the “Ratio IC50” value was 0.57. In [1], the Vd turned out to be 7.3 L/kg. The pKi on P2Y purinoceptor 12 was 8.05. Further, the pIC50 in data set [2] (Homo sapiens, Platelet, Plasma) was 5.92. Also, the clearance in [3] worked out at 52 mL/min/kg. Also, in [4], the half-life is 96 min.

For the compound `CCCCCOC(=O)N1CCN(C(=O)[C@H](CCC(=O)O)NC(=O)c2cc(OC(=O)N3CCCC3)cc(-c3ccccc3)n2)CC1`, the “Ratio IC50” value in the data set on Platelet stood at 1. The Vd in [1] worked out at 2.3 L/kg. Besides, the negative logarithm of the Ki (pKi) on P2Y purinoceptor 12 was 8.11. Also, the pIC50 in [2] (Homo sapiens, Platelet, Plasma) is 5.74. The clearance in data set [3] is 46 mL/min/kg. Moreover, the half-life in data set [4] was 36 min.

As to `CCCCCOC(=O)N1CCN(C(=O)[C@H](CCC(=O)O)NC(=O)c2cc(N3CCC(COC)CC3)cc(-c3ccccc3)n2)CC1`, the pIC50 in [2] (platelet) is 5.41; in data set [6], 5.74. Further, the Activity result in the data set listed under Canis familiaris and in the data set listed under Rattus norvegicus [10] was “Non-toxic” each time. The solubility result in data set [7] is reported as “Soluble”. For the same compound, in data set [8], the Stability entry was “Stable”. In addition, the inhibition entry in the data set listed under Rattus norvegicus [9] is “Dose-dependent effect”.

As to `CCCCCOC(=O)N1CCN(C(=O)[C@H](CCC(=O)O)NC(=O)c2cc(N3CCC(N)CC3)cc(-c3ccccc3)n2)CC1`, the “Ratio IC50” value with Platelet came to 1.2. Moreover, in [1], the Vd turned out to be 0.38 L/kg. Moreover, the pKi at P2Y purinoceptor 12 is 7.77. Also, the pIC50 in data set [2] (Homo sapiens, Platelet, Plasma) was 5.96. In [3], this compound had a clearance of 32 mL/min/kg. For the same compound, the half-life in [4] was 6 min.

`CCCCOc1cc(C(=O)N[C@@H](CCC(=O)O)C(=O)N2CCN(C(=O)OCC)CC2)nc(-c2ccccc2)c1`: the “Ratio IC50” value in the data set with Platelet worked out at 32. Further, the Vd in data set [1] was determined as 3.9 L/kg. At P2Y purinoceptor 12, the pKi was 7.22. Moreover, the pIC50 in [2] (Homo sapiens, Platelet, Plasma) is 4.47. The bioavailability in the data set “in vivo” was found to be 72%. The clearance in data set [3] stood at 109 mL/min/kg. The compound also had a half-life in data set [4] of 24 min.

One may read the Papp as the rate of passage across a membrane or cell layer, normalised by area and donor concentration. Regarding `CCCCOC(=O)N1CCN(C(=O)[C@H](CCC(=O)O)NC(=O)c2cc(OCCOC)cc(-c3ccccc3)n2)CC1`, the “Ratio IC50” value in the data set on Platelet is 2.9. For the same compound, the Papp in [11] is 1.1 ×10⁻⁶ cm/s. Besides, the pIC50 in data set [2] (Homo sapiens, Platelet, Plasma) is 5.35.

As for `CCCCCOC(=O)N1CCN(C(=O)[C@H](CCC(=O)O)NC(=O)c2cc(C(=O)N3CCC(OC)CC3)cc(-c3ccccc3)n2)CC1`, the “Ratio IC50” value in the data set on Platelet is recorded as 0.99. In [1], the Vd was 1.2 L/kg. Besides, the pKi at P2Y purinoceptor 12 was 8.49. In addition, the pIC50 in data set [2] (Homo sapiens, Platelet, Plasma) was 6.34. This compound also registered a clearance in data set [3] of 54 mL/min/kg. Further, the half-life in [4] is 15 min.

With `CCCCCOC(=O)N1CCN(C(=O)[C@H](CCC(=O)O)NC(=O)c2cc(OC(=O)N3CCOCC3)cc(-c3ccccc3)n2)CC1`, in the data set with Platelet, the “Ratio IC50” value amounted to 0.99. Moreover, in data set [1], the Vd was 31 L/kg. The pKi at P2Y purinoceptor 12 is 8.32. For the same compound, the pIC50 in data set [2] (Homo sapiens, Platelet, Plasma) was 5.77. The compound further showed a clearance in data set [3] of 220 mL/min/kg. Besides, the half-life in data set [4] was 96 min.

Regarding `CCCCCOC(=O)N1CCN(C(=O)[C@H](CCC(=O)O)NC(=O)c2cc(OCC3CCN(CCOC)CC3)cc(-c3ccccc3)n2)CC1`, the “Ratio IC50” value with Platelet was 0.73. The Vd in data set [1] stood at 10.9 L/kg. In addition, the pKi on P2Y purinoceptor 12 was 8.28. Further, the pIC50 in data set [2] (Homo sapiens, Platelet, Plasma) was 6.26. The clearance in data set [3] was found to be 141 mL/min/kg. In addition, in data set [4], the half-life is 53.4 min.

For `CCCCCOC(=O)N1CCN(C(=O)[C@H](CCC(=O)O)NC(=O)c2cc(OCC3CCN(C(C)C)CC3)cc(-c3ccccc3)n2)CC1`, the “Ratio IC50” value with Platelet is 0.5. Also, the Vd in data set [1] turned out to be 3.4 L/kg. The pKi on P2Y purinoceptor 12 is 8.26. Also, in data set [2] (Homo sapiens, Platelet, Plasma), the pIC50 was 6.42. The clearance in [3] was 63 mL/min/kg. Besides, the half-life in data set [4] is 36 min.
